Active and inactive are the calls of the source. The rule behind the calls is not given here.
Experiments:
HepG2 [1] = assay: Cell cycle arrest in human HepG2 cells assessed as accumulation at S phase at 0.040 uM after 24 hrs by propidium iodide staining based flow cytometric analysis (reference value: 20.40%); format: functional
Outline: (§1)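 HepG2 and HeLa cells were exposed to 0, 0.020, 0.040, 0.060, 0.080 or 0.10 µM for 6, 12 or 24 h. DNA content was stained with propidium iodide and analysed by flow cytometry to give the percentage of cells in G0/G1, S and G2/M phases; sub-G1 cells were also recorded.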

Mus musculus [2] = assay: Toxicity in nude mouse xenografted with human HeLa cells assessed as change in mouse heart weight at 10 to 20 mg/kg, ip after 14 days; format: organism-based; conditions: in vivo, 336 h
HeLa [3] = assay: Induction of apoptosis in human HeLa cells assessed as viable cells at 0.040 uM after 24 hrs by Annexin V-FITC/propidium iodide staining based flow cytometric analysis (reference value: 88.6%); format: functional; conditions: read-out: Activity
Outline: (§2)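 HepG2 and HeLa cells were exposed to 0, 0.02, 0.040, 0.060, 0.080 and 0.10 µM for 6, 12 and 24 h. Cells were double-stained with Annexin V-FITC/PI and read by flow cytometry. Apoptotic rate was the percentage of FITC-positive cells, counting early plus late apoptotic.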

HepG2 [4] = assay: Induction of apoptosis in human HepG2 cells assessed as late apoptotic cells at 0.020 uM after 24 hrs by Annexin V-FITC/propidium iodide staining based flow cytometric analysis (reference value: 2.93%); format: functional; outline: as §2
[5] = Selectivity index, ratio of CC50 for HEK293T cells to GI50 for human HepG2 cells; format: toxicity; conditions: HEK293T cells and HepG2 cells, read-out: Selectivity Index
Outline: (§3)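 Ratio CC50/GI50: CC50 is the concentration reducing non-tumour 293T cell proliferation by 50%; GI50 is the concentration reducing cancer cell proliferation by 50%.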

HeLa [6] = assay: Induction of apoptosis in human HeLa cells assessed as early apoptotic cells at 0.060 uM after 24 hrs by Annexin V-FITC/propidium iodide staining based flow cytometric analysis (reference value: 6.17%); format: functional; outline: as §2
HeLa [7] = assay: Induction of apoptosis in human HeLa cells assessed as early apoptotic cells at 0.080 uM after 24 hrs by Annexin V-FITC/propidium iodide staining based flow cytometric analysis (reference value: 6.17%); format: functional; outline: as §2
[8] = Selectivity index, ratio of CC50 for HEK293T cells to GI50 for human A549 cells; format: toxicity; conditions: HEK293T cells and A549 cells, read-out: Selectivity Index; outline: as §3
Tubulin (Homo sapiens) [9] = target: T1, Tubulin (Homo sapiens) (UniProt P68371+Q9H4B7+P0DPH7+P68366+Q13509+Q71U36+P04350+Q3ZCM7+P07437+P68363+Q9BQE3+Q6PEY2+Q13885+Q9BVA1+Q9BUF5); assay: Inhibition of tubulin polymerization in human HepG2 cells assessed as abnormal mitotic spindle formation at 0.04 to 0.1 uM after 12 hrs by DAPI staining based immunofluorescence confocal laser scanning microscopic analysis; format: cell-based
HepG2 [10] = assay: Cell cycle arrest in human HepG2 cells assessed as accumulation at S phase at 0.060 uM after 24 hrs by propidium iodide staining based flow cytometric analysis (reference value: 20.40%); format: functional; outline: as §1
Mus musculus [11] = assay: Cardiotoxicity in nude mouse xenografted with human HeLa cells assessed as morphological changes in heart cells at 10 to 20 mg/kg, ip after 14 days by hematoxylin and eosin staining based microscopic analysis; format: toxicity, organism-based; conditions: in vivo, 336 h
Outline: (§4)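 Excised tumours and heart, liver, kidney and spleen were H&E-stained and examined microscopically. Tumour scoring covered cell arrangement and necrosis. Organ scoring covered inflammatory infiltration, edema, necrosis and cell morphology.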

Tubulin (Homo sapiens) [12] = target: T1, Tubulin (Homo sapiens); assay: Inhibition of tubulin polymerization in human HepG2 cells assessed as multinucleated cell formation at 0.04 to 0.1 uM after 12 hrs by DAPI staining based immunofluorescence confocal laser scanning microscopic analysis
HeLa [13] = assay: Cell cycle arrest in human HeLa cells assessed as accumulation at G0/G1 phase at 0.060 uM after 24 hrs by propidium iodide staining based flow cytometric analysis (reference value: 66.26%); format: functional; outline: as §1
HepG2 [14] = assay: Cell cycle arrest in human HepG2 cells assessed as accumulation at G2/M phase at 0.020 to 0.10 uM after 6 to 24 hrs by propidium iodide staining based flow cytometric analysis relative to control; format: functional; outline: as §1
Mus musculus [15] = assay: Cardiotoxicity in nude mouse xenografted with human HeLa cells assessed as cellular inflammatory infiltration in heart at 10 to 20 mg/kg, ip after 14 days by hematoxylin and eosin staining based microscopic analysis; format: toxicity, organism-based; conditions: in vivo, 336 h; outline: as §4
HepG2 [16] = assay: Cell cycle arrest in human HepG2 cells assessed as accumulation at G0/G1 phase at 0.10 uM after 24 hrs by propidium iodide staining based flow cytometric analysis (reference value: 55.63%); format: functional; outline: as §1
HepG2 [17] = assay: Induction of apoptosis in human HepG2 cells assessed as late apoptotic cells at 0.040 uM after 24 hrs by Annexin V-FITC/propidium iodide staining based flow cytometric analysis (reference value: 2.93%); format: functional; outline: as §2
Bos taurus = species on record: Bos taurus; assay: Inhibition of colchicine binding to calf brain tubulin preincubated for 1 hr followed by colchicine addition measured after 1 hr by UPLC-MS/MS analysis
Mus musculus [18] = assay: Toxicity in nude mouse xenografted with human HeLa cells assessed as necrosis in spleen at 10 to 20 mg/kg, ip after 14 days by hematoxylin and eosin staining based microscopic analysis; format: organism-based; conditions: in vivo, 336 h
HepG2 [19] = assay: Induction of apoptosis in human HepG2 cells assessed as viable cells at 0.080 uM after 24 hrs by Annexin V-FITC/propidium iodide staining based flow cytometric analysis (reference value: 94.5%); format: functional; conditions: HepG2, 24 h, read-out: Activity; outline: as §2
HeLa [20] = assay: Cell cycle arrest in human HeLa cells assessed as accumulation at G2/M phase at 0.040 uM after 24 hrs by propidium iodide staining based flow cytometric analysis (reference value: 17.72%); format: functional; outline: as §1
MCF7 = assay: Growth inhibition of human MCF7 cells after 48 hrs by MTT assay; format: functional; conditions: MCF7, 48 h
Outline: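 Proliferation read-out; GI50 taken as the concentration giving 50% reduction of cancer cell proliferation.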

HeLa [21] = assay: Cell cycle arrest in human HeLa cells assessed as accumulation at G2/M phase at 0.060 uM after 24 hrs by propidium iodide staining based flow cytometric analysis (reference value: 17.72%); format: functional; outline: as §1
HepG2 [22] = assay: Cell cycle arrest in human HepG2 cells assessed as accumulation at S phase at 0.10 uM after 24 hrs by propidium iodide staining based flow cytometric analysis (reference value: 20.40%); format: functional; outline: as §1
HeLa [23] = assay: Cell cycle arrest in human HeLa cells assessed as accumulation at S phase at 0.020 uM after 24 hrs by propidium iodide staining based flow cytometric analysis (reference value: 17.46%); format: functional; outline: as §1
HeLa [24] = assay: Cell cycle arrest in human HeLa cells assessed as accumulation at S phase at 0.060 uM after 24 hrs by propidium iodide staining based flow cytometric analysis (reference value: 17.46%); format: functional; outline: as §1
HeLa [25] = assay: Antitumor activity against human HeLa cells xenografted in nude mouse assessed as loose and irregular arrangement of tumor cells at 10 to 20 mg/kg, ip after 14 days by hematoxylin and eosin staining based microscopic analysis; format: functional, organism-based; outline: as §4
HeLa [26] = assay: Cell cycle arrest in human HeLa cells assessed as accumulation at G2/M phase at 0.080 uM after 12 hrs by propidium iodide staining based flow cytometric analysis relative to control; format: functional; outline: as §1

inhibition (Tubulin (Homo sapiens) [9]): Active | inhibition (Tubulin (Homo sapiens) [12]): Active | inhibition (Bos taurus): Active | GI50 (MCF7): 90 nM
Structure (SMILES): COc1cccc(C2=NN(C(=O)c3ccc(C)nc3)C(c3cn(C)c4ccc(OC)cc34)C2)c1 (stereo not drawn)
Activity (HepG2 [1]): 21.59% | Activity (Mus musculus [2]): Non-Toxic | viability at 0.04 µM (HeLa [3]): 84.5% | Activity (HepG2 [4]): 3.18% | selectivity ratio [5]: 3 to 10 | Activity (HeLa [6]): 26.1% | Activity (HeLa [7]): 30.2% | selectivity ratio [8]: 3 to 10 | Activity (HepG2 [10]): 22.17% | Activity (Mus musculus [11]): Non-Toxic | Activity (HeLa [13]): 8.57% | Activity (HepG2 [14]): >60% | Activity (Mus musculus [15]): Non-Toxic | Activity (HepG2 [16]): 8.57% | Activity (HepG2 [17]): 6.24% | Activity (Mus musculus [18]): Non-Toxic | viability at 0.08 µM (HepG2 [19]): 81.4% | Activity (HeLa [20]): 27.81% | Activity (HeLa [21]): 65.43% | Activity (HepG2 [22]): 27.64% | Activity (HeLa [23]): 9.62% | Activity (HeLa [24]): 16.47% | Activity (HeLa [25]): Active | Activity (HeLa [26]): 66.08%

Reference: ChEMBL document CHEMBL4270573, “Novel nicotinoyl pyrazoline derivates bearing N-methyl indole moiety as antitumor agents: Design, synthesis and evaluation” (Eur J Med Chem, 2018)
